Results on eleven compounds are retold here after ChEMBL document CHEMBL1157190, “Design, synthesis, and anticonvulsant activity of N-phenylamino derivatives of 3,3-dialkyl-pyrrolidine-2,5-diones and hexahydro-isoindole-1,3-diones” (Bioorg Med Chem, 2008).

Active and inactive are the calls of the source. The rule behind the calls is not given here.

For one data set, the system named is Mus musculus. Put plainly: Neurotoxicity in ip dosed CF1 albino mouse at 300 mg/kg after 4 hrs by rotarod test. It is filed as toxicity, organism-based. Set-up: dose 300 mg/kg, route intraperitoneal. To be noted: in vivo. The procedure, abridged: (§1)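 CF-1 mice given 30, 100 or 300 mg/kg ip in 0.5% methylcellulose/water, examined at 0.5 and 4 h. Rotorod test: neurotoxicity is the inability to keep equilibrium on the rod for a given time. Value is the minimum dose giving motor impairment; a dash means none at 300 mg/kg.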
On to `CCCCC1(C)CC(=O)N(Nc2ccccc2Cl)C1=O` (configuration not stated), for which the Activity entry was “Not Active”.
Still for that read-out and setting: for `CC1(C)CC(=O)N(Nc2ccccc2Cl)C1=O` the value was “Not Active”; for `CCCC1(C)CC(=O)N(Nc2cccc(Cl)c2)C1=O` (configuration not stated), “Not Active”.
As for `CCCC1(C)CC(=O)N(Nc2ccccc2Cl)C1=O` (configuration not stated), the Activity entry is given as “Not Active”.
As to `O=C1C2CCCCC2C(=O)N1Nc1ccc(Cl)cc1` (configuration not stated), the Activity result is recorded as “Not Active”.
As to `CCCCC1(C)CC(=O)N(Nc2ccc(Cl)cc2Cl)C1=O` (configuration not stated), the Activity result is “Not Active”.
Regarding `CCC1(CC)CC(=O)N(Nc2ccccc2)C1=O`, the Activity entry is listed as “Not Active”.
Consider `Cc1ccc(NN2C(=O)CC(C)(C)C2=O)cc1`, for which the Activity result is given as “Not Active”.
With `O=C1C2CCCCC2C(=O)N1Nc1ccccc1Cl` (configuration not stated), the Activity entry is on record as “Not Active”.
Turning to `CCC1(CC)CC(=O)N(Nc2ccc(C)cc2)C1=O`, the Activity result is “Not Active”.

System in another data set: not listed separately
Put plainly: Lipophilicity, log kw of compound by RP-HPLC.
Details: not given
The format is physicochemical. In outline:
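RP-HPLC on a C18 end-capped column at room temperature, with UV detection at 214 nm and uracil as the unretained marker. Capacity factor k = (tr − t0)/t0, from the mean of three measurement sets. log k extrapolated to 100% water (log k = log kw − Sφ) to give log kw.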
Turning to `CCC1(C)CC(=O)N(Nc2ccccc2)C1=O` (configuration not stated), the “log K” value turned out to be 1.695.
Take `CCCCC1(C)CC(=O)N(Nc2ccccc2Cl)C1=O` (configuration not stated): the “log K” value turned out to be 2.566.
Take `CC1(C)CC(=O)N(Nc2ccccc2Cl)C1=O`: the “log K” value is 1.876.
Same read-out and setting: to `CCCC1(C)CC(=O)N(Nc2cccc(Cl)c2)C1=O` (configuration not stated) belongs 2.401; to `CCCC1(C)CC(=O)N(Nc2ccccc2Cl)C1=O` (configuration not stated), 2.364; to `O=C1C2CCCCC2C(=O)N1Nc1ccc(Cl)cc1` (configuration not stated), 2.224.
With `CCCCC1(C)CC(=O)N(Nc2ccc(Cl)cc2Cl)C1=O` (configuration not stated), the “log K” value was determined as 2.896.
`CCC1(CC)CC(=O)N(Nc2ccccc2)C1=O`: the “log K” value is reported as 1.826.
With `Cc1ccc(NN2C(=O)CC(C)(C)C2=O)cc1`, the “log K” value was 1.642.
As to `O=C1C2CCCCC2C(=O)N1Nc1ccccc1Cl` (configuration not stated), the “log K” value is 2.162.
For `CCC1(CC)CC(=O)N(Nc2ccc(C)cc2)C1=O`, the “log K” value came out at 1.999.

In the next data set the test system is Mus musculus. Put plainly: Anticonvulsant activity in ip dosed CF1 albino mouse assessed as inhibition of subcutaneous pentylenetetrazole-induced electrical stimulus at 300 mg/kg after 0.5 hr. The format is functional, organism-based. Set-up: dose 300 mg/kg.
Details: not given
In outline:
(§2)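 Male CF-1 mice injected intraperitoneally at 30, 100 and 300 mg/kg, suspended in 0.5% methylcellulose/water. MES or subcutaneous pentylenetetrazole challenge at 0.5 and 4 h; selected compounds also at 1 or 2 h.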
For `CCC1(CC)CC(=O)N(Nc2ccccc2)C1=O`, the outcome was inactive.
As for `O=C1C2CCCCC2C(=O)N1Nc1ccccc1Cl` (configuration not stated), the result was inactive.
`CCC1(CC)CC(=O)N(Nc2ccc(C)cc2)C1=O`: the outcome was inactive.

The test system of a further data set is Mus musculus. Put plainly: Anticonvulsant activity in ip dosed CF1 albino mouse assessed as inhibition of subcutaneous pentylenetetrazole-induced electrical stimulus after 0.5 hr. The format is functional.
Details: not given
The procedure, abridged: as §2
Turning to `CCC1(C)CC(=O)N(Nc2ccccc2)C1=O` (configuration not stated), the Activity amounted to 300 mg/kg.
`CCCCC1(C)CC(=O)N(Nc2ccccc2Cl)C1=O` (configuration not stated): the Activity is 300 mg/kg.
As to `CC1(C)CC(=O)N(Nc2ccccc2Cl)C1=O`, the Activity worked out at 300 mg/kg.
For the compound `CCCC1(C)CC(=O)N(Nc2cccc(Cl)c2)C1=O` (configuration not stated), the Activity worked out at 300 mg/kg.
Still for that read-out and setting: to `CCCC1(C)CC(=O)N(Nc2ccccc2Cl)C1=O` (configuration not stated) belongs 300 mg/kg.
Still for that read-out and setting: for `O=C1C2CCCCC2C(=O)N1Nc1ccc(Cl)cc1` (configuration not stated) the value was 100 mg/kg.
Take `CCCCC1(C)CC(=O)N(Nc2ccc(Cl)cc2Cl)C1=O` (configuration not stated): the Activity amounted to 100 mg/kg.
Consider `Cc1ccc(NN2C(=O)CC(C)(C)C2=O)cc1`, for which the Activity amounted to 300 mg/kg.

The next data set deals with Mus musculus. Put plainly: Anticonvulsant activity in ip dosed CF1 albino mouse assessed as inhibition of subcutaneous pentylenetetrazole-induced electrical stimulus at 300 mg/kg after 4 hrs. More on the design: dose 300 mg/kg. The format is functional, organism-based.
Details: not given
In outline:
as §2
As to `CCCCC1(C)CC(=O)N(Nc2ccccc2Cl)C1=O` (configuration not stated), the result was inactive.
On the same count and under the same terms, for `CC1(C)CC(=O)N(Nc2ccccc2Cl)C1=O` the value was “inactive”; for `CCCC1(C)CC(=O)N(Nc2cccc(Cl)c2)C1=O` (configuration not stated), “inactive”; for `CCCC1(C)CC(=O)N(Nc2ccccc2Cl)C1=O` (configuration not stated), “inactive”.
`O=C1C2CCCCC2C(=O)N1Nc1ccc(Cl)cc1` (configuration not stated): the outcome was inactive.
Take `CCCCC1(C)CC(=O)N(Nc2ccc(Cl)cc2Cl)C1=O` (configuration not stated): the outcome was inactive.
Regarding `CCC1(CC)CC(=O)N(Nc2ccccc2)C1=O`, the outcome was inactive.
With `Cc1ccc(NN2C(=O)CC(C)(C)C2=O)cc1`, the result was inactive.
As for `O=C1C2CCCCC2C(=O)N1Nc1ccccc1Cl` (configuration not stated), the result was inactive.
Take `CCC1(CC)CC(=O)N(Nc2ccc(C)cc2)C1=O`: the result was inactive.

The next data set relates to Rattus norvegicus. Put plainly: Anticonvulsant activity in Sprague-Dawley rat assessed as protection against seizure at 30 mg/kg, po after 2 hrs by maximal electroshock test. It is filed as functional.
Details: not given
The procedure, abridged: (§3)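 Male Sprague–Dawley rats; compound suspended in 0.5% methylcellulose/water and given orally at a fixed 30 mg/kg, four rats per time point. MES test run at 0.25, 0.5, 1, 2 and 4 h after dosing, with motor impairment checked in parallel. Read-out: number of rats of four protected.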
A general note: The maximal electroshock test induces tonic seizures with an electrical stimulus.
Consider `CCC1(C)CC(=O)N(Nc2ccccc2)C1=O` (configuration not stated), for which the result was inactive.

Another data set concerns Mus musculus. Put plainly: Anticonvulsant activity in ip dosed CF1 albino mouse assessed as inhibition of maximal electroshock-induced electrical stimulus after 0.5 hr. It is filed as functional.
Details: not given
In outline:
as §2
Regarding `CCC1(C)CC(=O)N(Nc2ccccc2)C1=O` (configuration not stated), the Activity came to 300 mg/kg.
On the same count and under the same terms, for `CCCCC1(C)CC(=O)N(Nc2ccccc2Cl)C1=O` (configuration not stated) the value was 300 mg/kg.
Same read-out and setting: to `CC1(C)CC(=O)N(Nc2ccccc2Cl)C1=O` belongs 100 mg/kg; to `CCCC1(C)CC(=O)N(Nc2cccc(Cl)c2)C1=O` (configuration not stated), 300 mg/kg; to `CCCC1(C)CC(=O)N(Nc2ccccc2Cl)C1=O` (configuration not stated), 300 mg/kg.
For the compound `CCCCC1(C)CC(=O)N(Nc2ccc(Cl)cc2Cl)C1=O` (configuration not stated), the Activity was determined as 100 mg/kg.
Take `Cc1ccc(NN2C(=O)CC(C)(C)C2=O)cc1`: the Activity is 300 mg/kg.
As for `CCC1(CC)CC(=O)N(Nc2ccc(C)cc2)C1=O`, the Activity amounted to 300 mg/kg.

The subject of another data set is Mus musculus. Put plainly: Anticonvulsant activity in ip dosed CF1 albino mouse assessed as inhibition of maximal electroshock-induced electrical stimulus at 300 mg/kg after 4 hrs.
Details: not given
It is filed as functional, organism-based. More on the design: dose 300 mg/kg. In outline:
as §2
`CCCCC1(C)CC(=O)N(Nc2ccccc2Cl)C1=O` (configuration not stated): the result was inactive.
`CC1(C)CC(=O)N(Nc2ccccc2Cl)C1=O`: the outcome was inactive.
With `CCCC1(C)CC(=O)N(Nc2cccc(Cl)c2)C1=O` (configuration not stated), the outcome was inactive.
Take `CCCC1(C)CC(=O)N(Nc2ccccc2Cl)C1=O` (configuration not stated): the outcome was inactive.
`O=C1C2CCCCC2C(=O)N1Nc1ccc(Cl)cc1` (configuration not stated): the outcome was inactive.
For `CCCCC1(C)CC(=O)N(Nc2ccc(Cl)cc2Cl)C1=O` (configuration not stated), the outcome was inactive.
As to `CCC1(CC)CC(=O)N(Nc2ccccc2)C1=O`, the result was inactive.
The same measure, in the same setting: to `Cc1ccc(NN2C(=O)CC(C)(C)C2=O)cc1` belongs “inactive”; to `O=C1C2CCCCC2C(=O)N1Nc1ccccc1Cl` (configuration not stated), “inactive”; to `CCC1(CC)CC(=O)N(Nc2ccc(C)cc2)C1=O`, “inactive”.

The subject of a further data set is Rattus norvegicus. Put plainly: Anticonvulsant activity in Sprague-Dawley rat assessed as protection against seizure at 50 mg/kg, po after 0.5 hr by subcutaneous pentylenetetrazole test.
Details: not given
The format is functional. The procedure, abridged:
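Male Sprague–Dawley rats dosed orally at 50 mg/kg as a 0.5% methylcellulose/water suspension, four animals per time point. Convulsant given subcutaneously at 0.25, 0.5, 1, 2 and 4 h after dosing; rotorod motor impairment assessed in parallel. Read-out: number of rats of four protected.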
On to `CCC1(C)CC(=O)N(Nc2ccccc2)C1=O` (configuration not stated), for which the result was inactive.

A further data set has as its system Rattus norvegicus. Put plainly: Anticonvulsant activity in Sprague-Dawley rat assessed as protection against seizure at 30 mg/kg, po after 4 hrs by maximal electroshock test. It is filed as functional.
Details: not given
In outline:
as §3
On to `CCC1(C)CC(=O)N(Nc2ccccc2)C1=O` (configuration not stated), for which the outcome was inactive.

Another data set deals with Mus musculus. Put plainly: Anticonvulsant activity in ip dosed CF1 albino mouse assessed as inhibition of maximal electroshock-induced electrical stimulus at 300 mg/kg after 0.5 hr.
Details: not given
The format is functional, organism-based. Set-up: dose 300 mg/kg. In outline:
as §2
`O=C1C2CCCCC2C(=O)N1Nc1ccc(Cl)cc1` (configuration not stated): the outcome was inactive.
`CCC1(CC)CC(=O)N(Nc2ccccc2)C1=O`: the result was inactive.
Regarding `O=C1C2CCCCC2C(=O)N1Nc1ccccc1Cl` (configuration not stated), the result was inactive.

Another data set concerns Mus musculus. Put plainly: Neurotoxicity in ip dosed CF1 albino mouse after 0.5 hr by rotarod test. The format is toxicity, organism-based. To be noted: in vivo. The procedure, abridged: as §1
`CCC1(C)CC(=O)N(Nc2ccccc2)C1=O` (configuration not stated) displayed an Activity of 100 mg/kg.
For the compound `CCCCC1(C)CC(=O)N(Nc2ccccc2Cl)C1=O` (configuration not stated), the Activity is 300 mg/kg.
Take `CC1(C)CC(=O)N(Nc2ccccc2Cl)C1=O`: the Activity was 30 mg/kg.
`CCCC1(C)CC(=O)N(Nc2cccc(Cl)c2)C1=O` (configuration not stated) returned an Activity of 100 mg/kg.
`CCCC1(C)CC(=O)N(Nc2ccccc2Cl)C1=O` (configuration not stated) came in with an Activity of 300 mg/kg.
Compound `CCCCC1(C)CC(=O)N(Nc2ccc(Cl)cc2Cl)C1=O` (configuration not stated) returned an Activity of 100 mg/kg.
In the case of `CCC1(CC)CC(=O)N(Nc2ccccc2)C1=O`, the Activity was found to be 300 mg/kg.
Same read-out and setting: for `Cc1ccc(NN2C(=O)CC(C)(C)C2=O)cc1` the value was 100 mg/kg; for `CCC1(CC)CC(=O)N(Nc2ccc(C)cc2)C1=O`, 100 mg/kg.

For another data set, the system named is Mus musculus. Put plainly: Neurotoxicity in ip dosed CF1 albino mouse at 300 mg/kg after 0.5 hr by rotarod test. More on the design: dose 300 mg/kg, route intraperitoneal. It is filed as toxicity, organism-based. To be noted: in vivo. The procedure, abridged:
as §1
A general note: In the rotarod test animals must keep their balance on a rotating rod.
As for `O=C1C2CCCCC2C(=O)N1Nc1ccc(Cl)cc1` (configuration not stated), the Activity result is “Not Active”.
As for `O=C1C2CCCCC2C(=O)N1Nc1ccccc1Cl` (configuration not stated), the Activity result was “Not Active”.
